Measured values as given in BindingDB's records for doi:10.1016/j.bmcl.2018.01.022 (Temple University, 2018).

Target: T1, Ribonuclease P protein component (Staphylococcus aureus, UniProt P0A0H5)
T1 sequence (P0A0H5 whole entry): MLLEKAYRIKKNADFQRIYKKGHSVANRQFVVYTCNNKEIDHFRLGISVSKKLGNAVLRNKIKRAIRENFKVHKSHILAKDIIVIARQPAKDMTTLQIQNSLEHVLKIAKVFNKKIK
Assay: Inhibition of Staphylococcus aureus RnpA-mediated mRNA degradation after 15 to 30 mins by ethidium bromide staining based agarose gel electrophoresis
Summary of the method: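 Recombinant S. aureus RnpA protein of ≥97% purity was tested in vitro for inhibition of its mRNA degradation activity, following the procedure previously described.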

Q: For CC(C)c1ccc(OCC(=O)NNC(=S)NC(=O)c2ccno2)cc1, which IC50 is on record?
A: > 500 µM
